Published values gathered from unrelated publications.
Each line is one published result; the experiments were not run side by side. pIC50: −log10 of the molar value.
rep main protease: Replicase polyprotein 1ab, main protease (rep, Severe acute respiratory syndrome coronavirus 2, UniProt P0DTD1)
rep methyltransferase: Replicase polyprotein 1ab, methyltransferase (rep, Severe acute respiratory syndrome coronavirus 2, UniProt P0DTD1)

SMILES | target | observed | action | method | setting | endpoint | result
C[C@@H]1CCO[C@H]2Cn3cc(C(=O)NCc4ccc(F)cc4F)c(=O)c(O)c3C(=O)N12 | rep main protease | enzyme activity | inhibitor |  |  | pIC50 | 4.31
N#Cc1ccc(N2CCC(c3ccc(C(=O)O)cc3)=N2)cc1Cl | rep methyltransferase | enzyme activity | inhibitor |  |  | pIC50 | 4.27
O=C(N1CCC2(CC1)C[C@H](CN1CCCCS1(=O)=O)CCO2)C1(c2ccccc2)CCCC1 | Replicase polyprotein 1ab, helicase (rep, Severe acute respiratory syndrome coronavirus 2, UniProt P0DTD1) | ATPase activity | inhibitor |  |  | pIC50 | < 4.00
COc1ccc(OC)c(C(O)C(C)N)c1 (stereo not shown) | Alpha-1A adrenergic receptor (ADRA1A, Homo sapiens, UniProt P35348) | protein level | degrader | western blot |  | DC50 | 17.4 µM
O=C(O)c1cc(O)c(O)c(O)c1 | rep main protease | enzyme activity | inhibitor |  | with preincubation | pIC50 | > 5.00
CCC1CC(c2ccc(C(=O)O)cc2)=NN1c1ccc(C#N)c(Cl)c1 (stereo not shown) | rep methyltransferase | enzyme activity | inhibitor |  |  | pIC50 | 6.38
CC1(C)O[C@@H]2C[C@H]3[C@@H]4C[C@H](F)C5=CC(=O)C=C[C@]5(C)[C@@]4(F)[C@@H](O)C[C@]3(C)[C@]2(C(=O)CO)O1 | rep main protease | enzyme activity | inhibitor |  |  | pIC50 | 4.16
CCC(Sc1nnc2c(n1)[nH]c1ccccc12)C(=O)N1c2ccccc2Sc2ccccc21 (stereo not shown) | rep methyltransferase | enzyme activity | inhibitor |  |  | pIC50 | < 4.00
Cc1c(O)cccc1C(=O)N[C@@H](CSc1ccccc1)[C@H](O)CN1C[C@H]2CCCC[C@H]2C[C@H]1C(=O)NC(C)(C)C | rep main protease | enzyme activity | inhibitor |  |  | pIC50 | 4.54
O=C(O[C@@H]1Cc2c(O)cc(O)cc2O[C@@H]1c1ccc(O)c(O)c1)c1cc(O)c(O)c(O)c1 | rep main protease | enzyme activity | inhibitor |  | with preincubation | pIC50 | > 5.00
